# MEKK2 mut-MEK5 = signal of MEK5 binding to mutant human MEKK2 PB1 domain; bead flow cytometry, Alexa488-MEK5 binding to MEKK2 mutant; percent response, % at 10 µM; hit rate 0.35% among 290,000; AID 1530; in the data active = percent response above about 24%, passing the limit was not always enough
# UBC13 inh = blocks human UBC13 polyubiquitin chain formation; P61088; TR-FRET; inhibition, % at 20 µM; hit rate 0.47% among 330,000; AID 485273; in the data active = inhibition above about 45%, passing the limit was not always enough
# UCH37 inh = blocks the human deubiquitinase UCH37; inhibition, % (no concentration beside the values); purified proteasome/UCH37, Ub-AMC cleavage fluorescence; hit rate 0.33% among 330,000; AID 588478; Q9Y5K5;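 active = mean inhibition over replicate wells above about 20%, limit read from the data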;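 note: 0% = compound-free wells with enzyme and 100% = wells lacking proteasome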
# Target sequence (Q9Y5K5 whole entry, looked up): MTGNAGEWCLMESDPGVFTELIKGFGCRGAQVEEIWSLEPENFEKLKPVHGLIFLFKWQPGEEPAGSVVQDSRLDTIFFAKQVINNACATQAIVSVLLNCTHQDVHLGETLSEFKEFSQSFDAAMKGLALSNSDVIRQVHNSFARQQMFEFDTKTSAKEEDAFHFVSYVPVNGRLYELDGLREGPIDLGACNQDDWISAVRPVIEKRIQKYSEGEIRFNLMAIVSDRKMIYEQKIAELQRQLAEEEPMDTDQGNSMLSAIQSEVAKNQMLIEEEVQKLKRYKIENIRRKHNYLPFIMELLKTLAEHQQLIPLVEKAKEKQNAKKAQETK
#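 Signal – fluorescence, ex 355 nm, em 460 nm · System – Proteasome-bound UCH37 · Input – 0.15 nM proteasome as dispensed · Timing – 30 min preincubation with enzyme, 25 min cleavage at room temperature · Read-out basis – percent inhibition of cleavage signal versus uninhibited and no-proteasome wells · Medium – Tris-HCl pH 7.4 with ATP-MgCl2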
# Apaf-1 inh = human Apaf-1 inhibition; O14727; reconstituted apoptosome caspase-3 activity, DEVD-Rh110 fluorescence; inhibition, % at 20 µM; hit rate 0.71% among 330,000; active = inhibition of at least 40% at 20 µM;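 note: plate controls were DMSO wells for no effect and DEVD-CHO caspase inhibitor wells for full effect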
#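 Material: cell-free apoptosome with Apaf-1, procaspase-3 and caspase-9; Buffer or medium: Hepes pH 7.5 with detergent and BSA; Reagent: cytochrome c trigger plus (Z-DEVD)2-Rh110 caspase-3 substrate; Times: compound with Apaf-1, dATP, procaspase-3 30 min, then 50 min reaction, room temperature; Technique: Rh110 fluorescence intensity.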
# MEKK2 WT-MEK5 = raises or lowers MEK5 binding to wildtype human MEKK2 PB1 domain; Q9Y2U5; bead flow cytometry, Alexa488-MEK5 binding to MEKK2 WT; actives lie on both sides; binding response (% of control), % at 10 µM; hit rate 1.1% among 290,000; AID 1531; in the data active = binding response below about 67% or above about 130%
# MEKK3 PB1 HTS = modulators (inhibitors or enhancers) of MEK5 binding to human MEKK3 PB1 domain. Q99759. bead-based flow cytometry, Alexa488-MEK5 binding to MEKK3; actives lie on both sides; 0 = blocked by unlabeled MEK5, 100 = vehicle. binding response (% of control), % at 10 µM. hit rate 1.4% among 290,000;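 active = binding response more than 3 SD above or below the average of its plate-row segment, actives on both sides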;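 note: Alexa488 bead fluorescence after subtracting the streptavidin-only scavenger bead signal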
# MEKK2wt confirm = raises or lowers MEK5 binding to wildtype human MEKK2, retest; shares compounds with MEKK3 PB1 HTS; bead flow cytometry, Alexa488-MEK5 binding to MEKK2 WT; actives lie on both sides; binding response (% of control), % at 10 µM; hit rate 2.4% among 5,900; AID 1892; in the data active = binding response below about 16% or above about 210%; inactive = in between
# MEKK2mut confirm = signal of MEK5 binding to mutant human MEKK2, retest; percent response, % at 10 µM; hit rate 2% among 5,900; shares compounds with MEKK3 PB1 HTS; bead flow cytometry, Alexa488-MEK5 binding to MEKK2 mutant; in the data active = percent response mostly above about 71%, no sharp cut-off; inactive = mostly below about 38%;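 note: higher means compound restores mutant binding toward wildtype level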
# MEKK3 confirm = confirmation of inhibitors of MEK5 binding to human MEKK3. shares compounds with MEKK3 PB1 HTS. bead flow cytometry, Alexa488-MEK5 binding to MEKK3; active compounds read low. binding response (% of control), % at 10 µM. hit rate 1.8% among 5,900;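 active = binding response below 72% of control, or above a set upper limit, though filed actives all read lower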;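 note: 100% = DMSO only wells and 0% = binding blocked by excess unlabeled MEK5; lower values mean stronger disruption of MEK5 binding to MEKK3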
# Casp3 UBC13 ctr = counter-screen for UBC13 inhibitors: human caspase-3 inhibition. inhibition, % at 20 µM. Recombinant caspase-3, Caspase-Glo 3/7 luminescence, 60 min. shares compounds with UBC13 inh. hit rate 4% among 1,400;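 active = mean inhibition across replicates above about 26%, limit read from the data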;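 note: plate controls were DMSO with caspase-3 for no effect and DMSO wells lacking enzyme for full effect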
# Target sequence (P42574 whole entry, looked up): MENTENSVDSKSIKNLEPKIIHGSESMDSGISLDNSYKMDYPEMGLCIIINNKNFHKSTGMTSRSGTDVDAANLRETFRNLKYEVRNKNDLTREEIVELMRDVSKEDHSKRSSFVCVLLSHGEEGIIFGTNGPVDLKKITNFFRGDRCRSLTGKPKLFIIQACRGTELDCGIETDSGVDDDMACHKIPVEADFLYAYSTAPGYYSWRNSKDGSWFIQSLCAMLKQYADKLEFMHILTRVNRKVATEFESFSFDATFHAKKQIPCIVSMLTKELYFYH
# UBC13 confirm = confirmation of human UBC13 polyubiquitin inhibitors; UBC13 polyubiquitination, TR-FRET, biochemical; hit rate 68% among 1,400; shares compounds with UBC13 inh; inhibition, % at 10 µM; in the data active = inhibition above about 45%
# Apaf-1 inh conf = Apaf-1 inhibition, single-dose confirmed; inhibition, % at 20 µM; reconstituted apoptosome, caspase-3 DEVD-Rh110 fluorescence; hit rate 25% among 1,800; shares compounds with Apaf-1 inh;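 active = mean inhibition of at least 40% at 20 µM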;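 note: plate controls were DMSO wells for no effect and DEVD-CHO caspase inhibitor control wells for full effect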
# Rh110 quench = interferes with Rh110 fluorescence, flagging false Apaf-1 inhibitors | shares compounds with Apaf-1 inh | Rh110 fluorescence interference, quenched caspase reaction | activation (fluorescence interference), % at 20 µM | 1,800 tested, under 10 active | AID 504615;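 active = signal rise of 40% or more at 20 µM, treated as a fluorescence artifact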
# Fluor interf inh = shows fluorescence interference in the Apaf-1 inhibitor assay format. shares compounds with Apaf-1 inh. fluorescence interference counterscreen, Apaf-1 assay format. IC50, µM. 460 tested, under 10 active. AID 588538; call rule not given here
# Active calls of the source: *; i = inactive; x = no result given; ! = not confirmed by another sample; [ ] = dose if it differs, or a comment. Only some compounds are listed: those with a hit (about 3% of all), similar ones and a draw of the others.
SMILES,MEKK2 mut-MEK5,UBC13 inh,UCH37 inh,Apaf-1 inh,MEKK2 WT-MEK5,MEKK3 PB1 HTS,MEKK2wt confirm,MEKK2mut confirm,MEKK3 confirm,others
O=P(Oc1ccc(-c2ccccc2)cc1)(N1CC1)N1CC1,x,x,4,x,x,x,x,x,x,
Nc1ccccc1N=Cc1c(O)n(CCC2=CCCCC2)c(=O)[nH]c1=O,-2,5,-28,18,96,104,x,x,x,
O=C(N/N=C/c1c(O)n(CCC2=CCCCC2)c(=O)[nH]c1=O)c1ccccc1,1,-17,-404,17,111,149*,100,-1,104,
CC[C@@H](CO)NC(=O)[C@@H]1C=C2c3cccc4c3c(cn4C)C[C@H]2N(C)C1,7,-39,-158,69*!,38*![inhibitor],66*![inhibitor],109,7,104,Apaf-1 inh conf=17;Rh110 quench=0
C[C@]12CCC3C(CC[C@H]4C[C@@H](O)CC[C@]34C)C1CC[C@@H]2OC(=O)[C@H](N)CCCCN (stereo not given in full),x,105*,2,23,x,x,x,x,x,Casp3 UBC13 ctr=2;UBC13 confirm=106*
COc1ccc(OC)c(-n2c(N)c(C(=O)NCC3CCCO3)c3nc4ccccc4nc32)c1 (stereo not given),4,x,-71,x,101,104,x,x,x,
COCCOC(=O)c1c(N)n(Cc2ccco2)c2nc3ccccc3nc12,-1,-11,i,27,99,103,x,x,x,
O=C1NC(=O)C(CCc2ccncc2)(Cc2ccc([N+](=O)[O-])cc2)C(=O)N1,0,8,3,-11,107,140*,100,2,100,
O=C(c1cc(C(=O)NCc2ccc(Cl)cc2)c(=O)n(Cc2ccc(Cl)cc2)c1)c1cc(F)ccc1O,0,-23,3,-10,107,134*,97,-9,103,
CNCC(O)c1cc(OCc2ccccc2)c(OCc2ccccc2)cc1F (stereo not given),17,53*,2,8,138*,103,125,12,104,Casp3 UBC13 ctr=2;UBC13 confirm=39
CC(C)CCN1CCN(Cc2c(F)cccc2Cl)CC1CCO (stereo not given),-8,-2,4,-2,93,100,x,x,x,
Cc1cc(N2CCCCC2)ccc1C=C1C(=O)N(C)C(=S)N(C)C1=O,-2,-6,6,12,29*[inhibitor],90,87,-5,88,
CC(=NCCC1=CCCCC1)c1c(O)[nH]c(=O)[nH]c1=O,-1,1,0,16,99,102,x,x,x,
CN1C[C@H](CNC(=O)OCc2ccccc2)C[C@@H]2c3cccc4c3c(cn4C)C[C@H]21,14,-8,4,27,158*,116,140,10,99,
NC(N)=N/N=C/c1ccc(N(c2ccccc2)c2ccccc2)cc1,73*,107*,x,61*,235*,114,205,63,111,Casp3 UBC13 ctr=-6;UBC13 confirm=119*;Apaf-1 inh conf=43*;Rh110 quench=3;Fluor interf inh=>100
Cc1ccc(C(=O)N[C@@H](C)CN2C3=NC[C@H](Cc4ccccc4)N3C[C@H]2Cc2ccc(O)cc2)cc1Br,31*,65*,-1,28,168*,112,155,25,88,Casp3 UBC13 ctr=2;UBC13 confirm=65*
CCOC(=O)c1c(N)n(Cc2ccc(OC)cc2)c2nc3ccccc3nc12,8,x,-170,x,105,109,x,x,x,
COc1ccc(N2CCN(CCCN)CC2)cc1,23,7,-1,5,152*,104,162,34,108,
COC(=O)c1c(N)n(Cc2ccc(OC)cc2)c2nc3ccccc3nc12,7,1,-373,33,103,106,x,x,x,
Cc1ccc(-c2cc(-c3ccc(C)cc3)[n+](-c3ccc(C(=O)O)cc3)c(-c3ccc(C)cc3)c2)cc1,x,-4,-13,18,x,x,x,x,x,
Cc1ccc(C(=O)N[C@@H](C)CN2C3=NC[C@@H](Cc4ccccc4)N3C[C@H]2Cc2ccc(O)cc2)cc1Br,103*,77*,1,28,248*,108,159,61,107,Casp3 UBC13 ctr=-1;UBC13 confirm=76*
CCCCCCCSc1cc(OC)c(CCN(C)C)cc1OC,28*,50*,5,56*,147*,104,155,21,100,Casp3 UBC13 ctr=-3;UBC13 confirm=56*;Apaf-1 inh conf=13;Rh110 quench=11
COC(=O)C1=C(c2cc3ccccc3o2)C[C@@H]2CC[C@H]1N2C(=O)NCCNC(C)=O,3,2,1,3,102,102,x,x,x,
CCCCCSc1cc(OC)c(CCN)cc1OC,14,22,1,6,127,107,x,x,x,
COc1c(C)cc(C(=O)C2CCCN(Cc3ccccn3)C2)cc1C (stereo not given),-6,-2,2,-4,103,102,x,x,x,
O=c1[nH]c2ccccc2n1C1CCN(CCCC(c2ccc(F)cc2)c2ccc(F)cc2)CC1,31*,40,2,56*,146*,83,195,66,109,Apaf-1 inh conf=14;Rh110 quench=2
CNc1ccc2nc3ccccc3[n+](C)c2c1,-5,i,x,89*,2.0*[inhibitor],88,95,6,94,Apaf-1 inh conf=62*;Rh110 quench=9;Fluor interf inh=>100
c1ccc(-c2[nH]c[n+](CC3CO3)c2-c2ccccc2)cc1 (stereo not given),40,19,x,51*,152*,104,110,0,100,
CC(N)Cc1c[nH]c2ccc(OCc3cccs3)cc12 (stereo not given),11,11,1,16,140*,119,108,7,104,

# Assay outcomes from PubChem BioAssay.
